Assay results collected from several papers.
Protocols differ between the studies behind these lines.
CASP3: Caspase-3 (CASP3, Homo sapiens, UniProt P42574)
USP51: Ubiquitin carboxyl-terminal hydrolase 51 (USP51, Homo sapiens, UniProt Q70EK9)
GHSR: Growth hormone secretagogue receptor type 1 (GHSR, Homo sapiens, UniProt Q92847)

CC(=O)N[C@@H](CC(=O)O)C(=O)N[C@@H](CC(N)=O)C(=O)N[C@@H](CC(C)C)C(=O)N[C@H](C=O)CC(=O)O  inhibition (CASP3; enzyme activity; inhibitor; 10 nM): 25%
COC1=CC(=O)O[C@@H](/C=C/c2ccccc2)C1  inhibition (USP51; enzyme activity; inhibitor; 5 µM): 40%
O=C(Nc1cccnn1)N1CCN([C@@H]2CCOc3cc(C(F)(F)F)ccc32)CC1  inhibition (Angiotensin-converting enzyme (ACE, Homo sapiens, UniProt P12821); enzyme activity; inhibitor; 20 µM): -7%
C#Cc1n[nH]c2c(-c3cn(C(C)c4ccccn4)c(=O)[nH]c3=O)cc(F)cc12 (centres unmarked)  inhibition (Serine/threonine-protein kinase Chk1 (CHEK1, Homo sapiens, UniProt O14757); enzyme activity; inhibitor; 1 µM): 7%
Cc1ncc(C)n2nc(/C=C/c3nc(N4CCCC4)cc(N4CCOCC4)n3)nc12  inhibition (Peroxisome proliferator-activated receptor gamma (PPARG, Homo sapiens, UniProt P37231); ligand displacement; 10 µM): 3%
C[C@H](C(=O)N[C@H]1COc2ccccc2[C@@H]1S(C)(=O)=O)c1ccc(F)cc1  inhibition (GHSR; cell-free assay; 10 µM): -1%
O=C(O[C@@H]1Cc2c(O)cc(O)cc2O[C@@H]1c1cc(O)c(O)c(O)c1-c1c([C@H]2Oc3cc(O)cc(O)c3C[C@H]2OC(=O)c2cc(O)c(O)c(O)c2)cc(O)c(O)c1O)c1cc(O)c(O)c(O)c1  inhibition (Tyrosine-protein phosphatase non-receptor type 22 (PTPN22, Homo sapiens, UniProt Q9Y2R2); enzyme activity; inhibitor; fluorescence; 10 µM): 25%
CC(C)[C@]12O[C@H]1[C@@H]1O[C@]13[C@]1(O[C@H]1C[C@H]1C4=C(CC[C@@]13C)C(=O)OC4)[C@@H]2O  inhibition (USP51; enzyme activity; inhibitor; 5 µM): 0%
c1ccc(C(NCCNC(c2ccccc2)c2ccccc2)c2ccccc2)cc1  inhibition (GHSR; cell-free assay; 10 µM): 86%
CN(C)C(=O)COC(=O)Cc1ccc(OC(=O)c2ccc(NC(=N)N)cc2)cc1  inhibition (CASP3; enzyme activity; inhibitor; 10 µM): 0%
C#Cc1n[nH]c2c(-c3cn([C@@H](C)c4ccccc4)c(=O)[nH]c3=O)cc(F)cc12  inhibition (AP2-associated protein kinase 1 (AAK1, Homo sapiens, UniProt Q2M2I8); enzyme activity; inhibitor; 0.1 µM): -0.1%
O=C1CCC[C@@H]2[C@H]3CCCN4CCC[C@H](CN12)[C@@H]34  inhibition (USP51; enzyme activity; inhibitor; 5 µM): 0%
Cn1cc(-c2cc(F)cc(N3CCn4c(cc5c4CCCC5)C3=O)c2CO)cc(Nc2ccc(N3CCN(C4COC4)CC3)cn2)c1=O  inhibition (Calcium/calmodulin-dependent protein kinase type IV (CAMK4, Homo sapiens, UniProt Q16566); enzyme activity; inhibitor; 0.1 µM): 15%
COC(=O)C[C@](O)(CCC(C)(C)O)C(=O)O[C@@H]1C(OC)=C[C@]23CCCN2CCc2cc4c(cc2[C@H]13)OCO4  inhibition (USP51; enzyme activity; inhibitor; 5 µM): 0%
CCOC(=O)c1ccc(OC(=O)CCCCCNC(=N)N)cc1  inhibition (CASP3; enzyme activity; inhibitor; 10 µM): 2%
C[C@H]1C(=O)O[C@@H]2CCN3CC=C(COC(=O)[C@](C)(O)[C@]1(C)O)[C@H]23  inhibition (USP51; enzyme activity; inhibitor; 5 µM): 42%
CC(C)N1CCC[C@H]1CNC(=O)c1cn(C2CCCC2)c(=O)c2c1c1ccccc1n2C  inhibition (Sodium- and chloride-dependent GABA transporter 1 (Slc6a1, Rattus norvegicus, UniProt P23978); ligand displacement; radioligand; 10 µM): -2%
